Screening data as filed in PubChem.
A selection: hits, their analogues and other compounds. The true share with any hit is near 2.3%.
Xi reactivation = activators of inactive X chromosome reactivation, primary screen, imaging, XiGFP fibroblasts, GFP high-content imaging, set 2. XiGFP mouse fibroblasts, % GFP-positive cells imaging, 3 d; cells co-treated with 5-aza-dC sensitizer; scaled so ellipticine positive control = 100%. activation, % at 7.58 µM. actives 0.055% (n = 360,000). AID 743238, 2013;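 active = mean normalized replicate activation at least 10% and every replicate at or above 10%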;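 also: 0% = median of on-plate neutral control wells and 100% = ellipticine 6 µM median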
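Material: XiGFP fibroblasts, SV40-immortalized. Buffer or medium: DMEM plus 5-aza-dC sensitizer. Compound: single concentration per compound, delivered by pin transfer. Times: 3 days compound exposure. Controls: ellipticine 6 µM.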
LGR2 antag = inhibitors of bursicon-induced LGR2 CRE-luciferase signal, primary screen, cell-based, HEK293, CRE-luciferase reporter, bursicon stimulation. AID 720647, 2013. actives 0.35% (n = 380,000). bursicon-stimulated, 4 h. inhibition, % at 9.99 µM;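 active = drop in luminescence signal, shown as inhibition above about 50% in the replicate tests, limit read from the data, passing the limit was not always enough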;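 also: agonist challenge used bursicon conditioned medium at about half maximal strength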
EWS-Fli inh = EWS/Fli-driven NR0B1 reporter inhibitors, primary screen, A673 cells, NR0B1 luciferase, luminescence, MLPCN library. viability-normalised. inhibition, % at 12.6 µM. actives 0.67% (n = 350,000);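 active = mean inhibition of at least 50% after viability correction, with every replicate also passing that limit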;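 also: firefly luciferase signal divided by Alamar Blue viability fluorescence both relative to DMSO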
TWEAK-Fn14 inh = inhibitors of TWEAK-Fn14 signaling, primary screen, luciferase reporter cells, uHTS; TWEAK-stimulated Fn14 reporter cells, luciferase luminescence, 8 h; inhibition, % at 10 µM; AID 1159606, 2016; actives 2% (n = 360,000); in the data active = inhibition above about 50%
TROY NFkB inh = inhibitors of TROY-driven NF-kB signaling, primary screen, Q293 LMP1-TROYcd cells, NF-kB luciferase, uHTS; Q293 LMP1-TROYcd NF-kB luciferase reporter, 4 h; inhibition, % at 10 µM; actives 0.98% (n = 360,000); AID 1347056, 2019;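 active = compounds whose plate-normalised and pattern-corrected inhibition of the luciferase reporter signal at the single screening dose is 50% or more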
FN deposition inh = inhibitors of fibronectin matrix deposition, primary screen, AH1F cells, Alexa488-fibronectin fluorescence, plate reader. inhibition, % at 12.6 µM. AID 743247, 2014. AH1F fibroblasts, overnight. actives 0.086% (n = 350,000);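 active = mean inhibition across replicates of 30% or more, regardless of how many single replicates reach that level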;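 also: positive control wells lacked labelled fibronectin entirely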
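Assay system: AH1F fibroblast monolayer, labelled fibronectin deposition. Amount: 10000 cells per well. Also added: labelled fibronectin 24 nM. Compound: single-point pinned compound. Incubation: cell attachment 1 h, compound and FN exposure overnight. Detection: fluorescence after three HBSS washes, excitation 485 nm, emission 525 nm. Read-out: inhibition of fibronectin deposition signal.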
DNA binder FP = DNA binders by acridine orange displacement, dose response, counter-screen for EWS/Fli inhibitor project, biochemical, fluorescence polarization, cherry-pick; salmon sperm DNA acridine orange fluorescence polarization; shares compounds with EWS-Fli inh; AC35, µM (doses to about 68 µM), inactives show top-dose activity change, negative = DNA binding; actives 2% (n = 640); AID 720586, 2013;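 active = fitted curve reaches a 35% signal fall AC35 below twice the sample's top valid tested dose, actives reach about 48 µM in these data; inactive = the rest, including activity in the rising direction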;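 also: lower polarization ratio signals compound binding to DNA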
* marks the source's active call; other numbers are inactive results; ? = inconclusive; . = no result shown.

SMILES	Xi reactivation	LGR2 antag	EWS-Fli inh	TWEAK-Fn14 inh	TROY NFkB inh	FN deposition inh	DNA binder FP
COc1ccc(C(=O)Nc2cc(C)nn2-c2nc3ccccc3[nH]2)c(OC)c1	0.3	-0.3	-1.4	-1.7	13.0	11.8	.
COc1ccc(C=NNc2nc3ccccc3s2)cc1	-0.1	77.7*	65.6*	78.1*	57.4*	-8.1	-6.9%
C[C@@H]1CN([C@H](C)CO)C(=O)c2cc(NC(=O)CCCCCC(=O)Nc3ccccc3N)ccc2O[C@H]1CN(C)S(=O)(=O)c1ccc(Cl)cc1	0.0	5.5	52.1*	.	.	-8.7	-9.3%
CC(=O)Nc1ccc(OCC(=O)N(CC(C)C)C2CCS(=O)(=O)C2)cc1 (stereo unspecified)	0.5	.	67.9*	14.3	-2.9	3.1	-0.1%
Cc1noc(C)c1NC(=O)N[C@@H]1CC[C@H](CC(=O)N2CCCCC2)O[C@H]1CO	-0.6	-22.2	2.1	.	.	.	.
CC(NC(=O)c1ccco1)c1nc(-c2ccc(C(C)(C)C)cc2)no1 (stereo unspecified)	0.0	-16.3	77.7*	57.3*	19.8	-4.7	-21.7%
CN(C)CC1CCC/C(=C\c2ccc(OC(=O)c3ccc(Cl)cc3)cc2)C1=O (stereo unspecified)	0.6	7.4	58.9*	16.7	-5.3	-0.8	-8.4%
COc1ccc(NS(=O)(=O)c2cccs2)cc1S(=O)(=O)N1CCOCC1	0.1	-6.0	-1.1	3.0	6.7	3.0	.
CNC[C@H](CC1CCCCC1)NC[C@H](CO)NCCc1cccc(C(F)(F)F)c1	0.0	?	60.7*	-22.5	-15.6	1.0	-8.5%
COC(=O)c1c(C)[nH]c(/C=N/Nc2ccccc2)c1C	2.5	.	54.0*	1.1	8.2	15.1	-16.7%
O=C(N/N=C/c1ccsc1)c1ccccn1	0.1	-42.5	-43.5	-1.9	-49.8	3.1	.
O=C(Nc1cccc(S(=O)(=O)N2CCCC2)c1)c1ccc(Cl)nc1	0.0	14.8	51.1*	12.9	9.9	4.5	-10.8%
CN(C)c1ccc(-c2ccnc3c2CC(C)(C(=O)NCc2ccco2)O3)cc1 (stereo unspecified)	-0.1	-5.1	64.1*	30.2	16.8	14.2	3.4%
COc1ccccc1/C=C1\SC(=S)N(CCC(=O)Nc2cc(C)on2)C1=O	.	19.2	52.1*	39.1	7.4	-1.4	4.5%
COc1ccc2c3c(n(C)c2c1)[C@H](CO)N(C(=O)CN1CCOCC1)CC31CCN(C(=O)CC2CC2)CC1	0.5	.	.	.	.	.	.
O=C(c1nnsc1S(=O)c1ccc(Cl)cc1)N1CCOCC1 (stereo unspecified)	0.0	.	77.9*	86.3*	50.9*	1.6	-9.7%
CCCNC(=O)N(C)C[C@H]1Oc2ncc(C3=CCCCC3)cc2C(=O)N([C@@H](C)CO)C[C@@H]1C	0.3	-19.9	-3.3	.	.	.	.
COc1ccc(C(=O)CN2C(=O)c3ccccc3S2(=O)=O)cc1	-0.1	100.6*	87.5*	101.5*	85.5*	7.1	5.7%
Cc1nn(Cc2ccccc2Cl)c2sc(C(=O)Nc3ccccc3N3CCOCC3)cc12	0.0	1.4	50.2*	60.6*	13.0	8.6	-11.8%
CO[C@H]1CN(C)C(=O)c2cc(C#N)ccc2OCC[C@H]2CC[C@@H](OC)[C@@H](CN(C)C(=O)[C@@H]1C)O2	0.0	-12.6	-2.9	.	.	-10.3	.
O=S(=O)(N[C@H]1CC[C@@H](CCn2cc(-c3ccccc3F)nn2)O[C@@H]1CO)c1ccc(F)cc1	-0.5	-0.7	0.6	.	.	.	.
COCC(=O)Nc1ccc2c(c1)OC[C@H](C)N(C(=O)c1ccncc1)C[C@@H](C)[C@H](OC)CN(C)C2=O	-0.1	9.1	2.3	.	.	6.3	.
Cc1nc2ncccn2c1-c1csc(Nc2ccc(O)cc2)n1	0.0	0.3	58.3*	-2.4	0.5	.	9.2%
C[C@@H]1CN([C@@H](C)CO)C(=O)c2cc(NS(C)(=O)=O)ccc2O[C@H]1CN(C)S(=O)(=O)c1ccc(F)cc1	6.3	-4.6	-7.2	.	.	.	.
COc1ccc(CC(=O)OCC(=O)NCc2ccc(F)cc2)cc1	0.0	-14.6	2.6	-32.7	-2.2	-5.2	.
SMILES	Xi reactivation	LGR2 antag	EWS-Fli inh	TWEAK-Fn14 inh	TROY NFkB inh	FN deposition inh	DNA binder FP
CCN1C/C(=C/c2ccc(OC)c(O)c2)C(=O)/C(=C/c2ccc(OC)c(O)c2)C1	0.0	32.0	53.3*	23.4	3.5	.	0.6%
C[C@H]1CN([C@@H](C)CO)C(=O)Cc2cc(NC(=O)CCCCCC(=O)Nc3ccccc3N)ccc2O[C@H]1CN(C)Cc1ccc(Oc2ccccc2)cc1	-0.7	-0.5	60.1*	.	.	.	-6.1%
CC(C)C#Cc1cnc2c(c1)C(=O)N([C@@H](C)CO)C[C@H](C)[C@@H](CN(C)Cc1ccccc1F)O2	0.1	-17.7	14.7	.	.	3.5	.
C[C@H](CO)N1C[C@H](C)[C@H](CN(C)S(C)(=O)=O)Oc2ccc(NS(C)(=O)=O)cc2C1=O	0.1	1.3	-7.9	.	.	.	.
CCOc1ccc(OCc2ccc(C(=O)NN=Cc3ccc[nH]3)cc2)cc1	0.0	7.8	57.1*	52.1*	10.2	.	-0.4%
CCc1ccc(/C=C2\SC(=S)N(CCCC(=O)Nc3cc(C)on3)C2=O)cc1	-0.1	17.6	83.4*	69.9*	80.5*	1.8	-2.3%
Cc1cccc(C(=O)N2CCC(c3nc(-c4ccc(S(=O)(=O)N5CCOCC5)cc4)no3)CC2)c1	.	.	.	1.6	12.4	-5.0	.
C[C@H]1CN([C@@H](C)CO)C(=O)c2cc(NS(=O)(=O)c3ccc(Cl)cc3)ccc2O[C@H]1CN(C)Cc1ccc(C(=O)Nc2ccccc2N)cc1	-0.3	-15.2	60.8*	.	.	.	-11.8%
COCC(=O)Nc1ccc2c(c1)[C@@H]1C[C@H](CC(=O)NC3CCCCC3)O[C@H](CO)[C@@H]1O2	0.1	0.0	-4.0	.	.	0.5	.
FC(F)(F)c1nnc2c(Sc3ccccc3)nc3ccccc3n12	.	.	.	11.6	-24.0	2.6	.
